Laboratory results taken from ChEMBL document CHEMBL1130129, “Immunologically specific activation of a cephalosporin derivative of mitomycin C by monoclonal antibody beta-lactamase conjugates” (J Med Chem, 1997).

Legend:
[1] = target: Beta-lactamase (Enterobacter cloacae) (UniProt P05364); experiment: Determination of kinetic constant (Kcat) for hydrolysis by beta-lactamase from Enterobacter cloacae P99
Method in brief: (§1)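 Purified E. cloacae β-lactamase (0.1 µg/mL) added to prodrug in PBS pH 7.2 containing 12.5 µg/mL bovine serum albumin, 23 °C; β-lactam hydrolysis followed by loss of absorbance at 260 nm. Initial velocities taken from linear portions of absorbance-time plots and used to derive kinetic constants.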

[2] = Ratio of kinetic constants for hydrolysis by beta-lactamase from Enterobacter cloacae P99 (kcat/Km); design: unit not given here; method in brief: as §1

Beta-lactamase (Enterobacter cloacae), sequence (P05364 21-381 limits assumed): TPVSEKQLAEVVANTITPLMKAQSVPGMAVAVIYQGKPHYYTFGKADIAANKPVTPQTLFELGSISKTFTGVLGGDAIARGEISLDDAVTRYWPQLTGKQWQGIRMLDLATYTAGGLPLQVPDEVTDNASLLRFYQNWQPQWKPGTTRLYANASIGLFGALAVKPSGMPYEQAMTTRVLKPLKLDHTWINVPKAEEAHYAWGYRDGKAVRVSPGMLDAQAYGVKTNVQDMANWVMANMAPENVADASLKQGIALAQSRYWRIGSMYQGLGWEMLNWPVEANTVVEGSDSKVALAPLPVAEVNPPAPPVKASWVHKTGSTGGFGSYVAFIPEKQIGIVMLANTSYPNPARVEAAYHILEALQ

Structure (SMILES)	k cat [1] [s⁻¹]	Ratio [2]
O=C(Cc1ccccc1)N[C@@H]1C(=O)N2C(C(=O)O)=C(COC(=O)Nc3ccc(N(CCCl)CCCl)cc3)CS[C@H]12	119	17
CO[C@@]12[C@H](COC(N)=O)C3=C(C(=O)C(C)=C(NCC4=C(C(=O)O)N5C(=O)[C@@H](NC(=O)Cc6ccccc6)[C@H]5SC4)C3=O)N1C[C@@H]1N[C@@H]12	476	9.7
CO[C@@]12[C@H](COC(N)=O)C3=C(C(=O)C(C)=C(NCC4=C(C(=O)O)N5C(=O)[C@@H](NC(=O)CCCC(=O)O)[C@H]5SC4)C3=O)N1C[C@@H]1N[C@@H]12	248	2.1
O=C(O)CCCC(=O)N[C@@H]1C(=O)N2C(C(=O)O)=C(COC(=O)Nc3ccc(N(CCCl)CCCl)cc3)CS[C@H]12	337	7.8
COc1cccc2c1C(=O)c1c(O)c3c(c(O)c1C2=O)C[C@@](O)(C(=O)CO)C[C@@H]3OC1CC(NC(=O)OCC2=C(C(=O)O)N3C(=O)[C@@H](NC(=O)CCCC(=O)O)[C@H]3SC2)C(O)C(C)O1 (some centres undefined)		2.5
